Bioassay records deposited in PubChem by several laboratories.
The list is not random: actives were taken first. Their share in the collection is about 4.7%.
Jurkat NFkB inh: inhibitors of induced NF-kB luciferase reporter, primary screen, TCR NF-kB activation inhibitor project, cell-based, luminescence, uHTS; 330,000 tested, 0.53% active; Jurkat, PMA/ionomycin-induced NF-kB luciferase reporter; inhibition, % at 4 µM; AID 435003, 2010; in the data active means inhibition above about 50%
VIM-2 inh: VIM-2 metallo-beta-lactamase inhibitors, primary screen, biochemical, epi-absorbance readout, Pseudomonas aeruginosa enzyme; purified VIM-2, nitrocefin hydrolysis, epi-absorbance fluorescence; inhibition, % at 5.6 µM; 290,000 tested, 0.89% active;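 active means inhibition above the mean of all tested compounds plus 3 SD, cutoff set per screening run, cut at about 7.5% in these data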;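 further: red hydrolysis product quenches plate fluorescence so inhibitors raise well fluorescence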
IMP-1 inhibitor: IMP-1 metallo-beta-lactamase inhibitors, primary screen, biochemical, epi-absorbance readout, Pseudomonas aeruginosa enzyme | inhibition, % at 5.6 µM | metallo-beta-lactamase IMP-1 (Pseudomonas aeruginosa) | purified IMP-1, nitrocefin hydrolysis, epi-absorbance fluorescence | 290,000 tested, 0.45% active;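 active means inhibition above the mean plus 3 SD of all compounds in the same screening run, cut at about 4.5% in these data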
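System: Purified recombinant IMP-1 metallo-beta-lactamase enzyme | Measured by: Fluorescence quenching readout, ex 480/em 530 nm | Replication: Singlicate | Incubation: 15 min preincubation plus 25 min reaction at 25 °C | Evaluation: Percent inhibition from optical density relative to buffer-blank wells | Benchmarks: DMSO with and without IMP-1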
697 NFkB inh: inhibitors of PMA/ionomycin-induced NF-kB reporter, 697 cells, primary screen, B-cell NF-kB inhibitor project, cell-based, luminescence, uHTS; 697 B-cell NF-kB luciferase reporter, 16 h; inhibition, % at 4 µM; 330,000 tested, 0.33% active; in the data active means inhibition above about 35%
aSyn 5UTR inh: MLPCN primary screen, SNCA 5' untranslated region. alpha-synuclein 5'UTR reporter, inhibitor activity. 300,000 tested, 0.82% active. inhibition, % (tested at 7.5 µM); in the data active means inhibition above about 60%;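 further: H4 neuroglioblastoma cells stably carrying SNCA 5'UTR luciferase fusion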
Mdm2-MdmX inh: inhibitors of human Mdm2-MdmX association, primary screen, cell-based, luminescence, split luciferase, SaOS-2, uHTS; Protein Mdm4 (Homo sapiens) + E3 ubiquitin-protein ligase Mdm2 (Homo sapiens), …; SaOS-2 split-luciferase Mdm2/MdmX complementation; inhibition, % at 8 µM; 330,000 tested, 3% active;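 active means inhibition of at least 50% at 8 µM in the primary screen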
Target sequence (O15151 whole entry, looked up): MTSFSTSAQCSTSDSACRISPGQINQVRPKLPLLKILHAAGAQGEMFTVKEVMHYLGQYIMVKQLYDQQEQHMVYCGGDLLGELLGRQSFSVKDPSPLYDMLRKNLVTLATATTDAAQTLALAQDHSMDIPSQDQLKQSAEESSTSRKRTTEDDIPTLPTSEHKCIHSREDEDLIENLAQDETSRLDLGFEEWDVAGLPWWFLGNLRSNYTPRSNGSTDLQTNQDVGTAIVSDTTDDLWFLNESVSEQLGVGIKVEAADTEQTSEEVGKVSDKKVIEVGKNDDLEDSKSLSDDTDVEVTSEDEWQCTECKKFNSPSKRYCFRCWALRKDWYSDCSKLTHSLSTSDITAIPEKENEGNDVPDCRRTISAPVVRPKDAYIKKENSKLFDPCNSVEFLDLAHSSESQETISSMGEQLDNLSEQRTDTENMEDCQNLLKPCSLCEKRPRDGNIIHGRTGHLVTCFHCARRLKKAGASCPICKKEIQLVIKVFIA
Target sequence (Q00987 whole entry, looked up): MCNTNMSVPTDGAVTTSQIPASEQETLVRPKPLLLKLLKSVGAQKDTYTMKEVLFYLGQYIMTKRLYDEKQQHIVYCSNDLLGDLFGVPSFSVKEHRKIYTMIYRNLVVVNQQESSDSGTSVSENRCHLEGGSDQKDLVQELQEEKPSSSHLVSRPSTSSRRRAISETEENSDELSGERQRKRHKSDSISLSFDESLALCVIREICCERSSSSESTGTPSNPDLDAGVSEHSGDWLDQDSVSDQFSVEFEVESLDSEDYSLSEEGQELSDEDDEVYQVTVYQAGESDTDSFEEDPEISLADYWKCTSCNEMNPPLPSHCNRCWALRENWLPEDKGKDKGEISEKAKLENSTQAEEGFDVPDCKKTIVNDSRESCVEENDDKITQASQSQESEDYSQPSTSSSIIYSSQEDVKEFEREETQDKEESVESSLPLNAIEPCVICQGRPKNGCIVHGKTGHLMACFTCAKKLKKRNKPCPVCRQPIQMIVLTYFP
Mdm2-MdmX conf: Mdm2-MdmX complex disruptors, retested hits, confirmation, luminescence, single concentration. shares compounds with Mdm2-MdmX inh. Mdm2-MdmX binding, luminescent assay. inhibition, % at 8 µM. 10,000 tested, 55% active. AID 489028, 2010; in the data active means inhibition above about 40%
FLuc counter: full-length luciferase signal inhibition, confirmation, counter-screen for Mdm2/MdmX interaction inhibitor project, cell-based, single concentration, SaOS-2; shares compounds with Mdm2-MdmX inh; SaOS-2 full-length luciferase counterscreen, luminescence; inhibition, % at 8 µM; 6,200 tested, 77% active; AID 504607, 2011;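 active means mean inhibition at 8 µM reaching about 37%, which flags the compound as non-specific, limit read from the data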;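 further: p53-null SaOS-2 cells with luciferase driven by a doxycycline-inducible promoter; compound on cells about two nights before reading with doxycycline added after day one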
Of the large screens only hits and unclear results are named; the others gave an inactive call (follow-up assays come after a bar, where shown); ! = not confirmed by another sample.

COCCn1c(C)cc(C(=O)CSc2nnnn2C2CCCC2)c1C	Mdm2-MdmX inh 72 (no result: VIM-2 inh, IMP-1 inhibitor, aSyn 5UTR inh) | Mdm2-MdmX conf 80 | FLuc counter 79
CCOC(=O)CS(=O)(=O)c1nc(-c2ccccc2)cc(C(F)(F)F)n1	Mdm2-MdmX inh 100.6 | Mdm2-MdmX conf 97.7 | FLuc counter inactive
O=C(CS(=O)c1ccc(Br)cc1)N1CCOCC1 (configuration not stated)	none
O=C1c2ccccc2NC(c2ccc(-c3ccccc3F)o2)N1O (configuration not stated)	none (no result: VIM-2 inh, IMP-1 inhibitor, aSyn 5UTR inh)
Nc1nonc1C(=O)NCCNC(=O)c1ccc(Cl)cc1	none
COc1ccc(-n2nc(C(=O)NCC(=O)NC(C)C)c3ccccc3c2=O)cc1Cl	none
Cc1ccc(C(C)C)c(OCc2nn(CC(=O)c3ccc(Cl)cc3)c3[n+]2CCCCC3)c1	Mdm2-MdmX inh 97 | Mdm2-MdmX conf 74 | FLuc counter inactive
COc1ccc(CN2CCC(N(CCc3ccccc3)Cc3ccccc3)CC2)c(OC)c1	Mdm2-MdmX inh 86 | Mdm2-MdmX conf inactive
CC1(C)Cc2c(c(N3CCOCC3)nc3sc(-c4ccc(C(=O)O)o4)c(N)c23)CO1	none
CCOc1ccccc1NC(=O)COc1ccc2ccc(=O)oc2c1	none
CC1CCN(CCOCCOc2ccc(Br)cc2Cl)CC1	Mdm2-MdmX inh 52 | Mdm2-MdmX conf inactive
COc1cccc(C(=O)Nc2cccc3ccccc23)c1OC	none
COC(=O)Cn1c(=O)c(C(=O)CCl)c(N)n(Cc2ccccc2)c1=O	Mdm2-MdmX inh 75 | Mdm2-MdmX conf 48 | FLuc counter 70
Cc1ncc(CO)c(/C=N/Nc2ccc(C(F)(F)F)cn2)c1O	aSyn 5UTR inh 88, Mdm2-MdmX inh 75 | Mdm2-MdmX conf 72 | FLuc counter inactive
Oc1ccc(Cl)cc1Cc1cc(Cl)ccc1O	Mdm2-MdmX inh 87 | Mdm2-MdmX conf 60 | FLuc counter 48
O=C(Nc1ccccc1)OC(CN1CCCCC1)C(F)(F)F (configuration not stated)	none
N#Cc1ccncc1S(=O)c1ccc(Cl)cc1 (configuration not stated)	none
O=C(CCCN1C(=O)/C(=C/c2cccs2)SC1=S)NNC(=O)c1ccncc1	none
O=c1ccc2ccc(Oc3ccc([N+](=O)[O-])cc3[N+](=O)[O-])cc2o1	Mdm2-MdmX inh 57.6 | Mdm2-MdmX conf 60.0 | FLuc counter 71.7
N#Cc1c(-c2ccccc2)c(C#N)c2nc3ccccc3n2c1N	Mdm2-MdmX inh 55 | Mdm2-MdmX conf 48 | FLuc counter 48
Cc1ccc(C(=O)O/N=C(\N)Cc2ccc([N+](=O)[O-])cc2)c(Cl)c1	Mdm2-MdmX inh 90 | Mdm2-MdmX conf 60 | FLuc counter 43
Cc1ccc(CN(Cc2ccco2)S(=O)(=O)c2ccc(S(=O)(=O)NCC3CCCO3)cc2)cc1 (configuration not stated)	none
CC(=O)N(C)c1ccc(OCC(O)Cn2c3ccc(Cl)cc3c3cc(Cl)ccc32)cc1 (configuration not stated)	Mdm2-MdmX inh 82 | Mdm2-MdmX conf 45 | FLuc counter 54
CC(C)(C)NC(=O)CC1C[C@H](C(=O)N2CCCCC2)[C@@]2(CCc3ccccc3)c3[nH]c4ccccc4c3CCN2C1=O (some centres not stated)	Mdm2-MdmX inh 62 (no result: VIM-2 inh, IMP-1 inhibitor, aSyn 5UTR inh) | Mdm2-MdmX conf 50 | FLuc counter 70
COc1ccc(/C=C2/Sc3ccc(C(=O)NCCN4CCCCCC4)cc3NC2=O)cc1	Mdm2-MdmX inh 100 | Mdm2-MdmX conf 88 | FLuc counter inactive
Cc1ccc(S(=O)(=O)N2C[C@@H]3[C@H]4CC[C@H](C4)[C@@H]3[C@@H](C)[C@@H]2c2ccn(Cc3ccccc3)c2)cc1	Mdm2-MdmX inh 50 (no result: Jurkat NFkB inh, VIM-2 inh, IMP-1 inhibitor, aSyn 5UTR inh) | Mdm2-MdmX conf inactive
CCOc1ccccc1NC(=O)C(OC(=O)c1cnccn1)c1ccccc1 (configuration not stated)	none (no result: VIM-2 inh, IMP-1 inhibitor)
CCOc1cc(CNC2CCCC2)cc(Cl)c1OCc1ccc(F)cc1	Mdm2-MdmX inh 58 | Mdm2-MdmX conf 44 | FLuc counter 80
Cc1ccccc1OCC(=O)N/N=C/c1cn(Cc2ccccc2)c2ccccc12	none
CCOC(=O)c1c(C)[nH]c(C)c1S(=O)(=O)N1CCCCC1	none
CC(C)[C@H](NC(=O)N1CC(=O)Nc2ccccc21)C(=O)N1CCC(C(=O)O)CC1	none
O=C(CC1NCCN(Cc2ccccc2)C1=O)Nc1ccccc1 (configuration not stated)	none
COc1ccc(C(=O)c2ccc(OC)cc2OC)cc1	none
Cc1ccc(Cn2c(O)c(N=NC(=S)Nc3ccccc3F)c3ccccc32)cc1	aSyn 5UTR inh 71.4, Mdm2-MdmX inh 57.1 | Mdm2-MdmX conf 60.0 | FLuc counter 48.5
N=c1c(-c2nc3ccccc3[nH]2)cc(C(=O)c2cccs2)nn1-c1ccc(Cl)cc1	Mdm2-MdmX inh 62.8 | Mdm2-MdmX conf inactive
Cc1ccn2c(NC3CCCCC3)c(-c3cccc(SC4CCCCC4)c3)nc2c1	Mdm2-MdmX inh 91 (no result: VIM-2 inh, IMP-1 inhibitor, aSyn 5UTR inh) | Mdm2-MdmX conf inactive
COc1ccc(CCn2c(N3CCOCC3)nc3c2c(=O)[nH]c(=O)n3C)cc1	none
CCc1nnc(NC(=O)c2ccc(-c3ccc(Cl)cc3)o2)s1	Mdm2-MdmX inh 65 | Mdm2-MdmX conf inactive
COc1cc(CN2CCCC(N3CCN(c4ccc(F)cc4)CC3)C2)ccc1F (configuration not stated)	none
Cc1cccc(C)c1NC(=O)COC(=O)c1cccc2c1C(=O)c1ccccc1C2=O	aSyn 5UTR inh 67.9, Mdm2-MdmX inh 58.6 | Mdm2-MdmX conf inactive | FLuc counter 77.5
CCOc1ccc(OCCC(=O)OCC(=O)NC2CCCCC2)cc1	none
CCOC(=O)N1CCN(C(=O)c2ccc3c(c2)N(Cc2cc(C)ccc2C)C(=O)c2ccccc2S3=O)CC1 (configuration not stated)	none
O=C(CCNC(=O)c1ccc(Br)cc1)Nc1ncccc1O	none
C=C/C(C)=C/C[C@H]1C(=C)CCC2[C@](C)(C(=O)O)CCC[C@@]21C (some centres not stated)	none (no result: VIM-2 inh, IMP-1 inhibitor, aSyn 5UTR inh)
